Source: ChEMBL document CHEMBL4689842, “EUbOPEN Chemogenomics Library wave 1” (2021)

Test system: U2OS
Assay: Multiplex assay against U2OS
Assay type: toxicity, cell-based
Conditions: human
Procedure, shortened: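 Cells stained live at seeding with Hoechst33342, BioTracker Green Microtubule Cytoskeleton Dye, MitoTracker Red and Annexin V Alexa Fluor 680 were imaged on a CQ1 microscope at 37°C and 5% CO2 after compound addition. Their classification by CellPathfinder machine-learning gating ran from Hoechst high-intensity objects versus normal cells, to healthy, pyknosed or fragmented nuclei among normal cells, to mitotic or apoptotic among pyknosed cells. Tubulin, mitochondrial-mass and membrane-permeability phenotypes are per cents of healthy-nucleus cells.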

[1] = 12 h, 1 µM, compound concentration 1 uM, replicate 1
[2] = 12 h, 1 µM, compound concentration 1 uM, replicate 2
[3] = 12 h, 10 µM, compound concentration 10 uM, replicate 1
[4] = 12 h, 10 µM, compound concentration 10 uM, replicate 2
[5] = 24 h, 1 µM, compound concentration 1 uM, replicate 1
[6] = 24 h, 1 µM, compound concentration 1 uM, replicate 2
[7] = 24 h, 10 µM, compound concentration 10 uM, replicate 1
[8] = 24 h, 10 µM, compound concentration 10 uM, replicate 2
[9] = 48 h, 1 µM, compound concentration 1 uM, replicate 1
[10] = 48 h, 1 µM, compound concentration 1 uM, replicate 2
[11] = 48 h, 10 µM, compound concentration 10 uM, replicate 1
[12] = 48 h, 10 µM, compound concentration 10 uM, replicate 2

COc1cc2c(NC3CCN(C(C)C)CC3)nc(N3CCC(F)(F)CC3)nc2cc1OCCCN1CCCC1
Population Apoptotic (%) [1]: 44%
Population Fragmented Nuclei (%) [1]: 10%
Population Healthy Nuclei (%) [1]: 72%
Population Hoechst High Intensity Objects (%) [1]: 13%
Population Mitochondria Different-Phenotype (%) [1]: 17%
Population Mitotic Cells (%) [1]: 55%
Population Normal (%) [1]: 86%
Population Pyknosed Nuclei (%) [1]: 17%
Total Cell Count [1]: 136
Population Apoptotic (%) [2]: 30%
Population Fragmented Nuclei (%) [2]: 20%
Population Healthy Nuclei (%) [2]: 67%
Population Hoechst High Intensity Objects (%) [2]: 5%
Population Membrane Permeable-Phenotype (%) [2]: 3%
Population Mitochondria Different-Phenotype (%) [2]: 22%
Population Mitotic Cells (%) [2]: 70%
Population Normal (%) [2]: 94%
Population Pyknosed Nuclei (%) [2]: 11%
Population Tubulin-Different-Phenotype (%) [2]: 19%
Total Cell Count [2]: 105
Population Apoptotic (%) [3]: 68%
Population Fragmented Nuclei (%) [3]: 14%
Population Healthy Nuclei (%) [3]: 71%
Population Hoechst High Intensity Objects (%) [3]: 8%
Population Membrane Permeable-Phenotype (%) [3]: 27%
Population Mitochondria Different-Phenotype (%) [3]: 98%
Population Mitotic Cells (%) [3]: 31%
Population Normal (%) [3]: 91%
Population Pyknosed Nuclei (%) [3]: 14%
Population Tubulin-Different-Phenotype (%) [3]: 100%
Total Cell Count [3]: 181
Population Apoptotic (%) [4]: 66%
Population Fragmented Nuclei (%) [4]: 11%
Population Healthy Nuclei (%) [4]: 76%
Population Membrane Permeable-Phenotype (%) [4]: 66%
Population Mitochondria Different-Phenotype (%) [4]: 97%
Population Mitotic Cells (%) [4]: 33%
Population Pyknosed Nuclei (%) [4]: 11%
Population Tubulin-Different-Phenotype (%) [4]: 97%
Total Cell Count [4]: 89
Population Apoptotic (%) [5]: 31%
Population Fragmented Nuclei (%) [5]: 9%
Population Healthy Nuclei (%) [5]: 65%
Population Hoechst High Intensity Objects (%) [5]: 11%
Population Membrane Permeable-Phenotype (%) [5]: 0%
Population Mitochondria Different-Phenotype (%) [5]: 8%
Population Mitotic Cells (%) [5]: 68%
Population Normal (%) [5]: 88%
Population Pyknosed Nuclei (%) [5]: 24%
Population Tubulin-Different-Phenotype (%) [5]: 9%
Total Cell Count [5]: 157
Population Apoptotic (%) [6]: 29%
Population Fragmented Nuclei (%) [6]: 14%
Population Healthy Nuclei (%) [6]: 68%
Population Hoechst High Intensity Objects (%) [6]: 8%
Population Membrane Permeable-Phenotype (%) [6]: 2%
Population Mitochondria Different-Phenotype (%) [6]: 7%
Population Mitotic Cells (%) [6]: 70%
Population Normal (%) [6]: 91%
Population Pyknosed Nuclei (%) [6]: 16%
Population Tubulin-Different-Phenotype (%) [6]: 12%
Total Cell Count [6]: 113
Population Apoptotic (%) [7]: 70%
Population Fragmented Nuclei (%) [7]: 14%
Population Healthy Nuclei (%) [7]: 60%
Population Hoechst High Intensity Objects (%) [7]: 6%
Population Membrane Permeable-Phenotype (%) [7]: 56%
Population Mitochondria Different-Phenotype (%) [7]: 98%
Population Mitotic Cells (%) [7]: 30%
Population Normal (%) [7]: 93%
Population Pyknosed Nuclei (%) [7]: 24%
Population Tubulin-Different-Phenotype (%) [7]: 98%
Total Cell Count [7]: 218
Population Apoptotic (%) [8]: 90%
Population Fragmented Nuclei (%) [8]: 18%
Population Healthy Nuclei (%) [8]: 59%
Population Hoechst High Intensity Objects (%) [8]: 7%
Population Membrane Permeable-Phenotype (%) [8]: 82%
Population Mitochondria Different-Phenotype (%) [8]: 100%
Population Mitotic Cells (%) [8]: 9%
Population Normal (%) [8]: 92%
Population Pyknosed Nuclei (%) [8]: 22%
Population Tubulin-Different-Phenotype (%) [8]: 96%
Total Cell Count [8]: 112
Population Apoptotic (%) [9]: 27%
Population Fragmented Nuclei (%) [9]: 11%
Population Healthy Nuclei (%) [9]: 64%
Population Hoechst High Intensity Objects (%) [9]: 10%
Population Mitochondria Different-Phenotype (%) [9]: 4%
Population Mitotic Cells (%) [9]: 72%
Population Normal (%) [9]: 89%
Population Pyknosed Nuclei (%) [9]: 24%
Population Tubulin-Different-Phenotype (%) [9]: 15%
Total Cell Count [9]: 194
Population Apoptotic (%) [10]: 29%
Population Fragmented Nuclei (%) [10]: 8%
Population Healthy Nuclei (%) [10]: 78%
Population Hoechst High Intensity Objects (%) [10]: 8%
Population Membrane Permeable-Phenotype (%) [10]: 2%
Population Mitochondria Different-Phenotype (%) [10]: 8%
Population Mitotic Cells (%) [10]: 70%
Population Normal (%) [10]: 91%
Population Pyknosed Nuclei (%) [10]: 12%
Population Tubulin-Different-Phenotype (%) [10]: 24%
Total Cell Count [10]: 141
Population Apoptotic (%) [11]: 79%
Population Fragmented Nuclei (%) [11]: 20%
Population Healthy Nuclei (%) [11]: 44%
Population Hoechst High Intensity Objects (%) [11]: 11%
Population Membrane Permeable-Phenotype (%) [11]: 55%
Population Mitochondria Different-Phenotype (%) [11]: 100%
Population Mitotic Cells (%) [11]: 20%
Population Normal (%) [11]: 88%
Population Pyknosed Nuclei (%) [11]: 35%
Population Tubulin-Different-Phenotype (%) [11]: 92%
Total Cell Count [11]: 337
Population Apoptotic (%) [12]: 92%
Population Fragmented Nuclei (%) [12]: 12%
Population Healthy Nuclei (%) [12]: 63%
Population Hoechst High Intensity Objects (%) [12]: 12%
Population Membrane Permeable-Phenotype (%) [12]: 75%
Population Mitochondria Different-Phenotype (%) [12]: 97%
Population Mitotic Cells (%) [12]: 7%
Population Normal (%) [12]: 87%
Population Pyknosed Nuclei (%) [12]: 24%
Population Tubulin-Different-Phenotype (%) [12]: 88%
Total Cell Count [12]: 149
